Source: PubChem BioAssay (Broad Institute)
PglD DTNB – C. jejuni PglD acetyltransferase inhibitors, primary screen, biochemical, DTNB colorimetric, single point | 0.098% of 360,000 active | UDP-N-acetylbacillosamine N-acetyltransferase PglD (Campylobacter jejuni) | inhibition, % at 12.5 µM | purified PglD enzyme, DTNB colorimetric CoA detection; in the data active = inhibition above about 16%, passing the limit was not always enough; inconclusive = no clear call, values can overlap the other calls
Env fusion inh – inhibitors of HIV-1 Env-driven cell-cell fusion, primary screen, HeLa-JRFL effector, CEM21 target cells, luciferase; inhibition, % at 12.3 µM; 1.1% of 360,000 active; AID 651610, 2012;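 active = mean replicate inhibition score of at least 50 and every replicate individually at or above 50; inconclusive = only one of the two criteria met; inactive = mean below 50 and not all replicates reaching 50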
DENV2 CPE rescue – inhibitors of DENV2 cytopathic effect, primary screen, cell-based, plate reader, single concentration; DENV2-infected cells, cytopathic effect rescue; CPE inhibition, % at 9.99 µM; 1.7% of 350,000 active; AID 651640, 2012; in the data active = CPE inhibition above about 20%, passing the limit was not always enough; inconclusive = no clear call, values can overlap the other calls; tested in BHK-21 cells
FN deposit inh – inhibitors of fibronectin matrix deposition, primary screen, AH1F cells, Alexa488-fibronectin fluorescence, plate reader. AH1F fibroblasts, overnight. AID 743247, 2014. 0.086% of 350,000 active. inhibition, % at 12.6 µM;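 active = mean inhibition across replicates of 30% or more, regardless of how many single replicates reach that level; inconclusive = mean under 30% yet at least half of replicates reach 30%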
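Assay system: AH1F fibroblasts assembling fluorescent fibronectin matrix; Amount: 10000 AH1F cells per well; Buffer or medium: DMEM, 2% serum; Probe or stimulus: Alexa488-fibronectin, 24 nM final in well; Doses: single compound dose, delivered by pin transfer; Incubation: 1 h adhesion, overnight exposure; Measured by: fluorescence 485/525 nm; Read-out: fibronectin deposition inhibition.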
Ecoli rRNA inh – reduced GFP signal of wild-type E. coli, primary screen, bacterial rRNA inhibitor project, GFP/RFP fluorescence, OD600, single point; E. coli WT GFP vs humanized-ribosome RFP mutants, 24 h; stronger effect = lower value; DMSO median 0, no signal -100; GFP signal change (wild-type ribosome), % (concentration not given with the values); 1.6% of 350,000 active;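 active = significant combined selectivity score with lowered wild-type GFP, culture density cut under 30%, mutant RFP and density less affected; inactive = any of these conditions unmet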
PGC1a acetyl inh – inhibitors of PGC1a acetylation signal, primary screen, cell-based, U2OS, AlphaScreen, inhibitor mode; AlphaScreen anti-acetyl-lysine; with virally co-expressed GCN5 acetyltransferase; inhibition, % at 15.6 µM; 0.17% of 350,000 active;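 active = every replicate shows inhibition of at least 40%; inconclusive = mean inhibition at least 40% but some replicate below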
Hits are given with their value; – = inactive; ? = inconclusive; · = no result given; ! = not confirmed by another sample; [ ] = another dose, or the depositor's remark. Shown are actives, neighbours in structure and some others; about 3.5% of the full set was active somewhere.

SMILES	PglD DTNB	Env fusion inh	DENV2 CPE rescue	FN deposit inh	Ecoli rRNA inh	PGC1a acetyl inh
CN1CCN(C(=O)C[C@@H]2C[C@@H]3c4cc(NC(=O)NC5CCCCC5)ccc4O[C@@H]3[C@@H](CO)O2)CC1	–	–	28.7	–	–	–
Cc1ccc(Oc2nc3c(c(=O)n(Cc4ccccc4F)c(=O)n3C)n2C)cc1	–	56	·	·	–	·
CO[C@@H]1CN(C)C(=O)c2ccc(NC(=O)C3CCCC3)cc2OC[C@H](C)N(C(=O)CC2CC2)C[C@H]1C	–	–	–	–	–	–
C/C(=N\NC(=O)c1cc2ccccc2cc1O)c1ccccn1	–	59.0	–	–	–	·
CCOC(=O)[C@@H]1[C@H]2COc3ccc(Br)cc3[C@@H]2N2C(=O)N(c3ccc(C(F)(F)F)cc3)C(=O)[C@@]12C	–	66.2	–	–	–	·
COc1cc(/C=N/NC(=S)NC2CC3CCC2C3)ccc1O (centres undefined)	–	–	–	–	-26	–
C[C@@H]1CN([C@@H](C)CO)C(=O)c2cc(NC(=O)Nc3ccc(F)cc3)ccc2O[C@@H](C)CCCCO[C@@H]1CN(C)Cc1ccc(C(=O)O)cc1	–	–	–	·	–	–
C[C@H](CO)N1C[C@H](C)[C@@H](CN(C)Cc2ccccc2)Oc2c(NS(=O)(=O)c3cccs3)cccc2C1=O	–	–	–	·	–	–
O=C(Nc1ccc2c(c1)OCO2)c1ccc(CO)cc1	–	·	–	–	–	–
COc1ccc(-c2nc3c4ccccc4ccn3c2Cc2cccc(Cl)c2)cc1OC	–	–	75.8	–	–	–
COC(=O)CCn1nnc(-c2cccs2)n1	–	–	·	·	·	–
C[C@H](CO)N1C[C@H](C)[C@@H](CN(C)Cc2ccc3c(c2)OCO3)OCCCC[C@H](C)Oc2ccc(NS(=O)(=O)c3cccs3)cc2C1=O	–	–	–	·	–	–
N=C(N)c1ccc(N=Nc2c(O)ccc3c2[nH]c2ccccc23)cc1	·	·	–	–	-30	–
CC(C)NC(=O)N(C)C[C@H]1Oc2c(NC(=O)C3CC3)cccc2C(=O)N([C@@H](C)CO)C[C@H]1C	–	–	–	–	–	–
CC(C)NC(=O)N(C)C[C@H]1Oc2c(NC(=O)C3CC3)cccc2C(=O)N([C@H](C)CO)C[C@H]1C	–	–	42.2	–	–	–
COc1cc2c(cc1OC)C(C)N(C(=O)c1sc(-c3cnccn3)nc1C)CC2 (centres undefined)	·	–	–	–	-33.8	·
Cc1ccccc1NC(=O)C1CCN(S(=O)(=O)c2cccs2)CC1	–	–	–	–	–	–
Fc1ccc(F)c(C2=NNC(=Nc3ccccc3F)SC2)c1	–	–	86.4	–	–	–
O=C1C(Cc2ccccc2)Nc2ncnc(N3CCOCC3)c2N1Cc1ccc(Cl)cc1 (centres undefined)	–	–	–	–	-21!	–
COc1ccc2c3c([nH]c2c1)[C@H](CO)N(C(=O)c1cccc(F)c1)CC31CCN(C(=O)c2ccccc2)CC1	·	·	–	–	–	–
Cc1ccc(N(C)C(=O)N2CCN(S(=O)(=O)c3ccc4ccccc4c3)CC2)cc1	–	?	·	·	·	–
CN(C)S(=O)(=O)N1CCN(c2cc(Cl)ccc2Cl)CC1	–	–	·	–	·	–
COc1ccc(C2CC(c3ccccc3)=NN2S(=O)(=O)c2ccccc2)c(OC)c1 (centres undefined)	·	–	22	–	–	·
C[C@H](c1ccccc1)N1C[C@@H](COCc2ccccc2)Oc2cccc(N3CCCCC3)c2S1(=O)=O	·	59	–	–	–	·
CCCn1c(N2CCN(C(=O)Nc3ccc(Cl)cc3)CC2)nc2ccccc21	–	–	–	–	-26	–
SMILES	PglD DTNB	Env fusion inh	DENV2 CPE rescue	FN deposit inh	Ecoli rRNA inh	PGC1a acetyl inh
O=S(=O)(c1cccs1)N1CCCCN2[C@H](C1)[C@H](c1ccc(C3=CCCCC3)cc1)[C@@H]2CO	–	·	–	·	·	–
CC(C)C(=O)Nc1ccc2c(c1)C(=O)N(C)[C@@H]1CC[C@@H](CC(=O)N[C@H](C)c3ccccc3)O[C@H]1CO2	–	–	–	–	–	–
COC(=O)[C@H]1[C@H](CO)[C@H]2Cn3c(cccc3=O)[C@H]2N1C(=O)C1CCCCC1	–	·	–	·	–	·
Cc1ccccc1S(=O)(=O)NCC[C@@H]1CC[C@H](NC(=O)C2CC2)[C@H](CO)O1	–	–	–	–	–	–
CCCC#Cc1cnc2c(c1)C(=O)N([C@H](C)CO)C[C@@H](C)[C@H](CN(C)C(=O)CCN1CCCCC1)O2	·	·	·	–	–	–
CNC(=O)C[C@@H]1CC[C@@H]2[C@H](COc3ccc(NC(=O)c4cc(C)on4)cc3C(=O)N2C)O1	–	–	·	–	–	–
CC[C@]12c3[nH]c4cc(CCC(=O)N(C)C)ccc4c3CCN1C(=O)[C@@H](CC(=O)NCCc1ccccn1)C[C@@H]2C(=O)N1CCN(C(=O)c2ccco2)CC1	–	–	34.8	·	–	–
Cc1noc(C)c1NC(=O)N(C)C[C@H]1OCCCC[C@@H](C)Oc2ccc(NS(=O)(=O)c3cccs3)cc2C(=O)N([C@H](C)CO)C[C@H]1C	–	–	–	·	–	–
Cc1cccc(NC(=S)N(CCc2ccncc2)C(C)C)c1C	·	–	–	–	–	–
COc1ccc(NC(=O)N[C@H]2C=C[C@@H](CC(=O)NC3CCCCC3)O[C@H]2CO)cc1	–	–	–	–	–	–
CC=Cc1ccc2n(c1=O)C[C@H]1[C@H](CO)[C@@H](C(=O)NCCc3cn(C)cn3)N(C(=O)CC)[C@@H]21 (mixture of isomers)	·	·	–	·	–	–
Cc1noc(C)c1C(=O)N(C)C[C@H]1OCc2ccccc2-c2c(n(C)c3ccccc23)C(=O)N([C@H](C)CO)C[C@@H]1C	–	–	–	–	–	–
Cc1cccc(S(=O)(=O)N[C@@H]2CC[C@@H](CCNC(=O)c3cnccn3)O[C@@H]2CO)c1	–	–	31	–	–	–
C[C@@H]1CN([C@@H](C)CO)C(=O)c2cc(C#Cc3ccncc3)cnc2O[C@H]1CN(C)S(=O)(=O)c1ccccc1F	–	–	–	·	–	–
O=C(C[C@@H]1CC[C@@H]2[C@H](COC[C@@H](O)CN2Cc2ccc(F)cc2)O1)NCCc1ccccc1	–	·	28	–	–	–
COc1ccccc1-c1ccc([C@@H]2[C@@H](CO)N3CCCCN(Cc4ccncc4)C[C@H]23)cc1	–	·	26	·	–	–
CC(C)C1Cc2[nH]c(=S)[nH]c(=O)c2C(c2ccc(F)cc2)O1 (centres undefined)	–	–	32	–	·	–
O=C(CN1CCOCC1)N[C@@H]1CC[C@H](CCNC(=O)C2CCCCC2)O[C@H]1CO	–	–	–	–	–	–
COc1ccc2c3c([nH]c2c1)[C@@H](CO)N(C(=O)c1cccc(F)c1)CC31CCN(C(=O)c2cccc(F)c2)CC1	·	·	22	·	–	·
